# Experimental data of several laboratories.
# Compare with care: the assays were run in different laboratories.
SMILES,target or system,assay,test system,setting,quantity,value
Cc1ccc2nc(-c3ccc(Cl)cc3)[nH]c2c1,human Rhabdomyosarcoma cell,"cell growth or viability, MTT",,48 h,IC50,48.3 µM
CC1(C)S[C@@H]2[C@H](NC(=O)[C@H](N)c3ccccc3)C(=O)N2[C@H]1C(=O)O,Enterococcus gallinarum,"microbial growth, broth dilution",GALLINARUM,,MIC,8 µg/mL
CCCc1nc(N(C)C)c2c(c1O)C(=O)C1=C(O)[C@]3(O)C(=O)C(C(N)=O)=C(O)[C@@H](N(C)C)[C@@H]3C[C@@H]1C2.Cl.Cl,Enterobacter cloacae,"microbial growth, broth dilution",ATCC13047,,MIC,> 32 µg/mL
CC(=O)O[C@H]1C(=O)[C@@]2(C)[C@H]([C@H](OC(=O)c3ccccc3)[C@]3(O)C[C@H](OC(=O)[C@H](O)[C@@H](NC(=O)c4ccccc4)c4ccccc4)C(C)=C1C3(C)C)[C@]1(OC(C)=O)CO[C@@H]1C[C@@H]2O,human Rhabdomyosarcoma cell,"cell growth or viability, MTT",,48 h,IC50,6.13 µM
C[C@@H](Oc1cc(-c2cnn(C3CCNCC3)c2)cnc1N)c1c(Cl)ccc(F)c1Cl,NCI-H3122,"cell growth or viability, MTT",,"1 µg/mL, 72 h",inhibition,77.5%
CC(C)CCNc1nc(Cl)c2c(c1O)C(=O)C1=C(O)[C@]3(O)C(=O)C(C(N)=O)=C(O)[C@@H](N(C)C)[C@@H]3C[C@@H]1C2.Cl.Cl.Cl,Enterobacter cloacae,"microbial growth, broth dilution",ATCC13047,,MIC,> 32 µg/mL
Oc1ccccc1-c1nc2ccccc2[nH]1,human Rhabdomyosarcoma cell,"cell growth or viability, MTT",,48 h,IC50,15.4 µM
C/C=C(\C)c1cc(O)c(C)c(OC(=O)c2c(C)cc(O)c(Cl)c2O)c1,Enterococcus gallinarum,"microbial growth, broth dilution",GALLINARUM,,MIC,8 µg/mL
CN(C)c1cc(CNCC(C)(C)C)c(O)c2c1C[C@H]1C[C@H]3[C@H](N(C)C)C(O)=C(C(N)=O)C(=O)[C@@]3(O)C(O)=C1C2=O,Enterobacter cloacae,"microbial growth, broth dilution",ATCC13047,,MIC,4 µg/mL
CC(C)Oc1c(NC(=O)c2ccc(NC(=O)[C@H](CC(N)=O)NC(=O)c3ccc(NC(=O)c4ccc(C#N)cn4)cc3)cc2)ccc(C(=O)Nc2ccc(C(=O)O)cc2)c1O,Serratia marcescens,microbial growth,DSM30121,,MIC,> 64 µg/mL
CN(C)[C@@H]1C(O)=C(C(N)=O)C(=O)[C@@]2(O)C(O)=C3C(=O)c4c(cnc(-c5ccccc5)c4O)C[C@H]3C[C@@H]12.Cl.Cl,Enterobacter cloacae,"microbial growth, broth dilution",ATCC13047,,MIC,> 32 µg/mL
Cc1cc(Nc2ncc(Cl)c(Nc3ccccc3S(=O)(=O)C(C)C)n2)c(OC(C)C)cc1C1CCNCC1,NCI-H3122,"cell growth or viability, MTT",,"2 µg/mL, 72 h",inhibition,90.7%
